ChEMBL document CHEMBL1123541, “Preparation and antitumor activity of 7-substituted 1,2-aziridinomitosenes” (J Med Chem, 1986)

Legend:
Mus musculus [1] = experiment: Average weight change of BDF1 female mice at a dose of 16 mg/kg per injection; type: functional
Outline: (§1)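 BDF1 female mice implanted ip with 10^6 ascites leukemia cells, then given the aziridinomitosene on day 1 only, six mice per dose. Average weight change is the weight difference between the treated and control groups.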

P388 [2] = experiment: Compound was tested for antitumor activity against P388 Murine leukemia in BDF1 female mice at a dose of 3.2 mg/kg per injection given as MST treated / MST control x 100; type: functional, Mus musculus
Outline: (§2)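 P388 ascites cells (10^6) implanted ip into BDF1 female mice. Aziridinomitosene given on day 1 only, six mice per dose; ten saline-treated mice on day 1 only as controls. Read-out is median survival time in days, %T/C = MST treated/MST control × 100, with 125 taken as significant. Mitomycin C run as a positive control at its optimal dose.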

[3] = Partition coefficient (logP); type: physicochemical; conditions: octanol/water
Mus musculus [4] = experiment: Average weight change of BDF1 female mice at a dose of 8 mg/kg per injection; type: functional; outline: as §1
Mus musculus [5] = experiment: Average weight change of BDF1 female mice at a dose of 64 mg/kg per injection; type: functional; outline: as §1
P388 [6] = experiment: Compound was tested for antitumor activity against P388 Murine leukemia in BDF1 female mice at a dose of 4 mg/kg per injection; type: functional, Mus musculus; outline: as §2
P388 [7] = experiment: Compound was tested for antitumor activity against P388 Murine leukemia in BDF1 female mice at a dose of 64 mg/kg per injection; type: functional, Mus musculus; outline: as §2
P388 [8] = experiment: Compound was tested for antitumor activity against P388 Murine leukemia in BDF1 female mice at a dose of 16 mg/kg per injection; type: functional, Mus musculus; outline: as §2
P388 [9] = experiment: Compound was tested for antitumor activity against P388 Murine leukemia in BDF1 female mice at a dose of 32 mg/kg per injection; type: functional, Mus musculus; outline: as §2
Mus musculus [10] = experiment: Average weight change of BDF1 female mice at a dose of 32 mg/kg per injection; type: functional; outline: as §1
Mus musculus [11] = experiment: Average weight change of BDF1 female mice at a dose of 4 mg/kg per injection; type: functional; outline: as §1
P388 [12] = experiment: Compound was tested for antitumor activity against P388 Murine leukemia in BDF1 female mice at a dose of 8 mg/kg per injection; type: functional, Mus musculus; outline: as §2
P388 [13] = experiment: Minimum effective dose determined against P-388 Murine leukemia in BDF1 female mice.; type: functional; conditions: Mus musculus, read-out: MED
L1210 [14] = experiment: Compound was tested for antitumor activity against L-1210 Murine leukemia in BDF1 female mice at dose of 40 mg/kg inj; type: functional, Mus musculus
Outline: (§3)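 L-1210 run per NCI protocol. 10^6 ascites cells implanted ip into BDF1 female mice. Aziridinomitosene given on day 1 only, six mice per dose, with a control group of 36 mice. Median survival time in days is recorded, and %T/C = MST treated/MST control × 100, with 125 taken as significant.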

L1210 [15] = experiment: Compound was tested for antitumor activity against L-1210 Murine leukemia in BDF1 female mice at dose of 20 mg/kg inj; type: functional, Mus musculus; outline: as §3
Mus musculus [16] = experiment: Average weight change of BDF1 female mice at a dose of 6.4 mg/kg per injection; type: functional; outline: as §1
Mus musculus [17] = experiment: Average weight change of BDF1 female mice at a dose of 12.8 mg/kg per injection; type: functional; outline: as §1
Mus musculus [18] = experiment: Average weight change of BDF1 female mice at a dose of 25.6 mg/kg per injection; type: functional; outline: as §1
P388 [19] = experiment: Compound was tested for antitumor activity against P388 Murine leukemia in BDF1 female mice at a dose of 3.2 mg/kg per injection; type: functional, Mus musculus; outline: as §2
Mus musculus [20] = experiment: Average weight change of BDF1 female mice at a dose of 51.2 mg/kg per injection; type: functional; outline: as §1
P388 [21] = experiment: Compound was tested for antitumor activity against P388 Murine leukemia in BDF1 female mice at a dose of 1.6 mg/kg per injection (MST treated / MST control x 100); type: functional, Mus musculus; outline: as §2
P388 [22] = experiment: Compound was tested for antitumor activity against P388 Murine leukemia in BDF1 female mice at a dose of 25.6 mg/kg per injection; type: functional, Mus musculus; outline: as §2
P388 [23] = experiment: Compound was tested for antitumor activity against P388 Murine leukemia in BDF1 female mice at a dose of 6.4 mg/kg per injection; type: functional, Mus musculus; outline: as §2
P388 [24] = experiment: (§4) Compound was tested for antitumor activity against P388 Murine leukemia in BDF1 female mice at a dose of 12.8 mg/kg per injection; type: functional, Mus musculus; outline: as §2
P388 [25] = experiment: Compound was tested for antitumor activity against P388 Murine leukemia in BDF1 female mice at a dose of 51.2 mg/kg per injection; type: functional, Mus musculus; outline: as §2
Mus musculus [26] = experiment: Average weight change of BDF1 female mice at a dose of 3.2 mg/kg per injection; type: functional; outline: as §1
Mus musculus [27] = experiment: Average weight change of BDF1 female mice at a dose of 1.6 mg/kg per injection; type: functional; outline: as §1
P388 [28] = experiment: as §4; type: functional, Mus musculus; parameters: unit not given here; outline: as §2
P388 [29] = experiment: Compound was tested for antitumor activity against P388 Murine leukemia in BDF1 female mice at a dose of 3.2 mg/kg per injection (MST treated / MST control x 100); type: functional, Mus musculus; outline: as §2
P388 [30] = experiment: Compound was tested for antitumor activity against P388 Murine leukemia in BDF1 female mice at a dose of 1.6 mg/kg per injection; type: functional, Mus musculus; outline: as §2

Compound | Weight change (Mus musculus [1]) [g] | logP [3] | Weight change (Mus musculus [4]) [g] | Weight change (Mus musculus [5]) [g] | MST (P388 [7]) [days] | MST (P388 [8]) [days] | MST (P388 [9]) [days] | Weight change (Mus musculus [10]) [g] | MST (P388 [12]) [days] | minimal effective dose (P388 [13]) [mg/kg] | Weight change (Mus musculus [16]) [g] | Weight change (Mus musculus [17]) [g] | Weight change (Mus musculus [18]) [g] | Weight change (Mus musculus [20]) [g] | MST (P388 [22]) [% T/C] | MST (P388 [23]) [%T/C] | MST (P388 [25]) [days] | Weight change (Mus musculus [26]) [g] | Weight change (Mus musculus [27]) [g] | MST (P388 [28]) | further results
CC1=C(NCc2ccco2)C(=O)c2c(COC(N)=O)c3n(c2C1=O)CC1NC31 (stereo not given) | -1.7 | 1.33 | 0.1 | -1.8 | 183 | 156 | 189 | -1.2 | 144 | 8 | – | – | – | – | – | – | – | – | – | – | T/C (P388 [2]): 228%; MST (P388 [6]): 122 days; Weight change (Mus musculus [11]): -0.7 g
C#CCNC1=C(C)C(=O)c2c(c(COC(N)=O)c3n2CC2NC32)C1=O (stereo not given) | -0.3 | 1.21 | -0.2 | -0.9 | 172 | 128 | 144 | 0 | 122 | 16 | – | – | – | – | – | – | – | – | – | – | T/C (L1210 [14]): 140%; Weight change (L1210 [14]): -2.8 g; T/C (L1210 [15]): 122%; Weight change (L1210 [15]): -1.8 g
CC1=C(N2CC2C)C(=O)c2c(COC(N)=O)c3n(c2C1=O)CC1NC31 (stereo not given) | – | 0.82 | – | – | – | – | – | – | – | 1.6 | -0.4 | -0.5 | -1 | -1.3 | 181 | 144 | 219 | 0 | 0 | – | MST (P388 [19]): 138 days; T/C (P388 [21]): 125%; MST (P388 [24]): 156 days
COC1=C(C)C(=O)c2c(c(COC(N)=O)c3n2CC2NC32)C1=O (stereo not given) | – | 0.87 | – | – | – | – | – | – | – | 12.8 | 0 | -0.8 | -0.4 | – | 167 | 122 | – | -0.4 | – | 139 | T/C (P388 [29]): 122%
CC1=C(N2CC2)C(=O)c2c(COC(N)=O)c3n(c2C1=O)CC1C3N1C (stereo not given) | – | 0.71 | – | – | – | – | – | – | – | 1.6 | -1.1 | -1.9 | -2.2 | -2.5 | 239 | 172 | 139 | 0 | -1.3 | 172 | MST (P388 [30]): 122 days; T/C (P388 [29]): 117%
